Source: ChEMBL document CHEMBL4145497, “Discovery of 2-aminothiazolyl berberine derivatives as effectively antibacterial agents toward clinically drug-resistant Gram-negative Acinetobacter baumanii” (Eur J Med Chem, 2018)
In brackets after ≈: the same amount, converted by molar mass.

Legend:
Pichia norvegensis = experiment: Antifungal activity against Candida mycoderma ATCC 96918 by CLSI two fold serial dilution method; assay type: functional
Pseudomonas aeruginosa [1] = experiment: Antibacterial activity against Pseudomonas aeruginosa ATCC 27853 after 18 to 24 hrs by CLSI two fold serial dilution method; assay type: functional
Staphylococcus aureus [2] = experiment: Antibacterial activity against Staphylococcus aureus ATCC 25923 after 18 to 24 hrs by CLSI two fold serial dilution method; assay type: functional
Micrococcus luteus = experiment: Antibacterial activity against Micrococcus luteus ATCC 4698 after 18 to 24 hrs by CLSI two fold serial dilution method; assay type: functional
Escherichia coli [3] = experiment: Antibacterial activity against Escherichia coli DH52 after 18 to 24 hrs by CLSI two fold serial dilution method; assay type: functional
Candida albicans [4] = experiment: Antifungal activity against Candida albicans ATCC 76615 by CLSI two fold serial dilution method; assay type: functional
Candida parapsilosis = experiment: Antifungal activity against Candida parapsilosis ATCC 22019 by CLSI two fold serial dilution method; assay type: functional; settings: Lodderomyces parapsilosis
Saccharomyces cerevisiae = experiment: Antifungal activity against Saccharomyces cerevisiae ATCC 9763 by CLSI two fold serial dilution method; assay type: functional
Aspergillus flavus = experiment: Antifungal activity against Aspergillus flavus ATCC 204304 by CLSI two fold serial dilution method; assay type: functional
Cyberlindnera jadinii = experiment: Antifungal activity against Candida utilis ATCC 9950 by CLSI two fold serial dilution method; assay type: functional; settings: Williopsis jadinii
Bacillus subtilis = experiment: Antibacterial activity against Bacillus subtilis ATCC 21216 after 18 to 24 hrs by CLSI two fold serial dilution method; assay type: functional
[5] = Aqueous solubility of the compound in phosphate buffer at pH 7.4 after 3 hrs by UV detection assay; assay type: physicochemical
Outline: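 Water solubility measured at physiological pH, with berberine as the control.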

Candida tropicalis = experiment: Antifungal activity against drug-resistant Candida tropicalis by CLSI two fold serial dilution method; assay type: functional
Staphylococcus aureus [6] = experiment: Antibacterial activity against methicillin-resistant Staphylococcus aureus N315 after 18 to 24 hrs by CLSI two fold serial dilution method; assay type: functional
Acinetobacter baumannii = experiment: Antibacterial activity against drug-resistant Acinetobacter baumannii after 18 to 24 hrs by CLSI two fold serial dilution method; assay type: functional
Klebsiella pneumoniae = experiment: Antibacterial activity against drug-resistant Klebsiella pneumoniae after 18 to 24 hrs by CLSI two fold serial dilution method; assay type: functional
Candida albicans [7] = experiment: Antifungal activity against drug-resistant Candida albicans by CLSI two fold serial dilution method; assay type: functional
Enterococcus faecalis = experiment: Antibacterial activity against drug-resistant Enterococcus faecalis after 18 to 24 hrs by CLSI two fold serial dilution method; assay type: functional
Escherichia coli [8] = experiment: Antibacterial activity against drug-resistant Escherichia coli after 18 to 24 hrs by CLSI two fold serial dilution method; assay type: functional
Aspergillus fumigatus = experiment: Antifungal activity against drug-resistant Aspergillus fumigatus by CLSI two fold serial dilution method; assay type: functional
Pseudomonas aeruginosa [9] = experiment: Antibacterial activity against drug-resistant Pseudomonas aeruginosa after 18 to 24 hrs by CLSI two fold serial dilution method; assay type: functional

Row | SMILES | MIC (Pichia norvegensis) [µM] | MIC (Pseudomonas aeruginosa [1]) [µM] | MIC (Staphylococcus aureus [2]) [µM] | MIC (Micrococcus luteus) [µM] | MIC (Escherichia coli [3]) [µM] | MIC (Candida albicans [4]) [µM] | MIC (Candida parapsilosis) [µM] | MIC (Saccharomyces cerevisiae) [µM] | MIC (Aspergillus flavus) [µM] | MIC (Cyberlindnera jadinii) [µM] | MIC (Bacillus subtilis) [µM] | MIC (Candida tropicalis) [µM] | MIC (Staphylococcus aureus [6]) [µM] | MIC (Acinetobacter baumannii) [µM] | MIC (Klebsiella pneumoniae) [µM] | MIC (Candida albicans [7]) [µM] | MIC (Enterococcus faecalis) [µM] | MIC (Escherichia coli [8]) [µM] | MIC (Aspergillus fumigatus) [µM] | MIC (Pseudomonas aeruginosa [9]) [µM] | also measured
1 | COc1cc(/C=N/Nc2nccs2)c2c(c1OCc1cccc(Cl)c1)CN1CCc3cc4c(cc3C1C2)OCO4 (stereo unspecified) | 220 (≈ 127 µg/mL) | 220 (≈ 127 µg/mL) | 220 (≈ 127 µg/mL) | 220 (≈ 127 µg/mL) | 890 (≈ 512 µg/mL) | 450 (≈ 259 µg/mL) | 60 (≈ 34.5 µg/mL) | 890 (≈ 512 µg/mL) | 450 (≈ 259 µg/mL) | 450 (≈ 259 µg/mL) | 110 (≈ 63.3 µg/mL) | – | – | – | – | – | – | – | – | – | solubility at 3 h [5]: 374 to 3190 µg/mL (≈ 0.65 to 5.55 mM)
2 | COc1cc(/C=N/Nc2nccs2)c2c(c1OCc1ccccc1Cl)CN1CCc3cc4c(cc3C1C2)OCO4 (stereo unspecified) | 110 (≈ 63.3 µg/mL) | 450 (≈ 259 µg/mL) | 110 (≈ 63.3 µg/mL) | 890 (≈ 512 µg/mL) | 450 (≈ 259 µg/mL) | 450 (≈ 259 µg/mL) | 110 (≈ 63.3 µg/mL) | 890 (≈ 512 µg/mL) | 890 (≈ 512 µg/mL) | 450 (≈ 259 µg/mL) | 220 (≈ 127 µg/mL) | – | – | – | – | – | – | – | – | – | solubility at 3 h [5]: 374 to 3190 µg/mL (≈ 0.65 to 5.55 mM)
3 | CCCCCCCCCCCCOc1c(OC)cc(/C=N/NC(N)=S)c2c1CN1CCc3cc4c(cc3C1C2)OCO4 (stereo unspecified) | 220 (≈ 131 µg/mL) | 110 (≈ 65.4 µg/mL) | 110 (≈ 65.4 µg/mL) | 110 (≈ 65.4 µg/mL) | 110 (≈ 65.4 µg/mL) | 110 (≈ 65.4 µg/mL) | 220 (≈ 131 µg/mL) | 220 (≈ 131 µg/mL) | 430 (≈ 256 µg/mL) | 430 (≈ 256 µg/mL) | 430 (≈ 256 µg/mL) | 50 (≈ 29.7 µg/mL) | 110 (≈ 65.4 µg/mL) | 7 (≈ 4.16 µg/mL) | 430 (≈ 256 µg/mL) | 110 (≈ 65.4 µg/mL) | 220 (≈ 131 µg/mL) | 110 (≈ 65.4 µg/mL) | 7 (≈ 4.16 µg/mL) | 110 (≈ 65.4 µg/mL) | –
4 | COc1cc(/C=N/Nc2nccs2)c2c(c1OCc1ccc([N+](=O)[O-])cc1)CN1CCc3cc4c(cc3C1C2)OCO4 (stereo unspecified) | 220 (≈ 129 µg/mL) | 50 (≈ 29.3 µg/mL) | 110 (≈ 64.4 µg/mL) | 220 (≈ 129 µg/mL) | 440 (≈ 258 µg/mL) | 220 (≈ 129 µg/mL) | 7 (≈ 4.1 µg/mL) | 440 (≈ 258 µg/mL) | 870 (≈ 510 µg/mL) | 440 (≈ 258 µg/mL) | 110 (≈ 64.4 µg/mL) | – | – | – | – | – | – | – | – | – | solubility at 3 h [5]: 374 to 3190 µg/mL (≈ 0.639 to 5.45 mM)
5 | COc1cc(/C=N/NC(N)=S)c2c(c1OCc1ccc(F)cc1)CN1CCc3cc4c(cc3C1C2)OCO4 (stereo unspecified) | 240 (≈ 128 µg/mL) | 240 (≈ 128 µg/mL) | 120 (≈ 64.2 µg/mL) | 480 (≈ 257 µg/mL) | 240 (≈ 128 µg/mL) | 120 (≈ 64.2 µg/mL) | 60 (≈ 32.1 µg/mL) | 240 (≈ 128 µg/mL) | 480 (≈ 257 µg/mL) | 480 (≈ 257 µg/mL) | 480 (≈ 257 µg/mL) | 120 (≈ 64.2 µg/mL) | 120 (≈ 64.2 µg/mL) | 8 (≈ 4.28 µg/mL) | 480 (≈ 257 µg/mL) | 120 (≈ 64.2 µg/mL) | 120 (≈ 64.2 µg/mL) | 240 (≈ 128 µg/mL) | 120 (≈ 64.2 µg/mL) | 240 (≈ 128 µg/mL) | –
6 | COc1cc(/C=N/NC(N)=S)c2c(c1OCc1ccc(Cl)c(Cl)c1)CN1CCc3cc4c(cc3C1C2)OCO4 (stereo unspecified) | 440 (≈ 258 µg/mL) | 220 (≈ 129 µg/mL) | 220 (≈ 129 µg/mL) | 440 (≈ 258 µg/mL) | 110 (≈ 64.4 µg/mL) | 440 (≈ 258 µg/mL) | 220 (≈ 129 µg/mL) | 220 (≈ 129 µg/mL) | 440 (≈ 258 µg/mL) | 220 (≈ 129 µg/mL) | 220 (≈ 129 µg/mL) | 110 (≈ 64.4 µg/mL) | 220 (≈ 129 µg/mL) | 30 (≈ 17.6 µg/mL) | 220 (≈ 129 µg/mL) | 440 (≈ 258 µg/mL) | 440 (≈ 258 µg/mL) | 110 (≈ 64.4 µg/mL) | 3 (≈ 1.76 µg/mL) | 220 (≈ 129 µg/mL) | –
7 | COc1cc(/C=N/NC(N)=S)c2c(c1OCc1cccc(Cl)c1)CN1CCc3cc4c(cc3C1C2)OCO4 (stereo unspecified) | 120 (≈ 66.1 µg/mL) | 230 (≈ 127 µg/mL) | 60 (≈ 33.1 µg/mL) | 470 (≈ 259 µg/mL) | 230 (≈ 127 µg/mL) | 230 (≈ 127 µg/mL) | 120 (≈ 66.1 µg/mL) | 230 (≈ 127 µg/mL) | 230 (≈ 127 µg/mL) | 470 (≈ 259 µg/mL) | 120 (≈ 66.1 µg/mL) | 230 (≈ 127 µg/mL) | 120 (≈ 66.1 µg/mL) | 120 (≈ 66.1 µg/mL) | 120 (≈ 66.1 µg/mL) | 470 (≈ 259 µg/mL) | 230 (≈ 127 µg/mL) | 470 (≈ 259 µg/mL) | 120 (≈ 66.1 µg/mL) | 470 (≈ 259 µg/mL) | –
8 | COc1cc(/C=N/NC(N)=S)c2c(c1OCc1ccccc1)CN1CCc3cc4c(cc3C1C2)OCO4 (stereo unspecified) | 500 (≈ 258 µg/mL) | 250 (≈ 129 µg/mL) | 120 (≈ 62 µg/mL) | 250 (≈ 129 µg/mL) | 250 (≈ 129 µg/mL) | 250 (≈ 129 µg/mL) | 30 (≈ 15.5 µg/mL) | 250 (≈ 129 µg/mL) | 250 (≈ 129 µg/mL) | 250 (≈ 129 µg/mL) | 250 (≈ 129 µg/mL) | 250 (≈ 129 µg/mL) | 120 (≈ 62 µg/mL) | 120 (≈ 62 µg/mL) | 500 (≈ 258 µg/mL) | 250 (≈ 129 µg/mL) | 250 (≈ 129 µg/mL) | 250 (≈ 129 µg/mL) | 60 (≈ 31 µg/mL) | 250 (≈ 129 µg/mL) | –
9 | COc1cc(/C=N/NC(N)=S)c2c(c1O)CN1CCc3cc4c(cc3C1C2)OCO4 (stereo unspecified) | 300 (≈ 128 µg/mL) | 150 (≈ 64 µg/mL) | 150 (≈ 64 µg/mL) | 300 (≈ 128 µg/mL) | 300 (≈ 128 µg/mL) | 150 (≈ 64 µg/mL) | 9 (≈ 3.84 µg/mL) | 300 (≈ 128 µg/mL) | 600 (≈ 256 µg/mL) | 600 (≈ 256 µg/mL) | 300 (≈ 128 µg/mL) | 300 (≈ 128 µg/mL) | 150 (≈ 64 µg/mL) | 150 (≈ 64 µg/mL) | 150 (≈ 64 µg/mL) | 300 (≈ 128 µg/mL) | 300 (≈ 128 µg/mL) | 600 (≈ 256 µg/mL) | 150 (≈ 64 µg/mL) | 150 (≈ 64 µg/mL) | –
